SMILES strings stand for the structures. Peptide text beside a SMILES is read from it. * marks the point of attachment. X1 = CC1=C(C*)C2=C(C)C3(CC3)[C@@](C)(O)C(=O)C2=C1

The IC50 is the concentration needed to halve the response being measured.

The nature of this assay: Concentration required for 50% toxicity in metastatic lung carcinoma (MV522) cells. To be noted: Homo sapiens. An outline of the steps:
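Compounds held as 1 mg/mL DMSO stock, diluted in 20% DMSO/phosphate-buffered saline just before addition to MV 522 cultures; controls got equal DMSO/PBS. After 48 h incubation, cells were washed, stained with trypan blue and counted. Counts were reported as corresponding closely with colony-forming assay values.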

Take `CC1=C2C(=C[C@@](C)(CO)C2O)C(=O)[C@](C)(O)C12CC2` (stereo partly specified): half-maximal inhibition (IC50) was put at 0.073 µM.
As to `CC(=O)N[C@@H](CSCC1=C(C)C=C2C(=O)[C@](C)(O)C3(CC3)C(C)=C21)C(=O)N[C@@H](CC(C)C)C(=O)N[C@@H](CC(C)C)C(=O)N[C@@H](CC(C)C)C(=O)O` (Ac-C(X1)LLL-OH), the midpoint of inhibition, the IC50, lay at 24.7 µM.
Consider `CC1=C(CSCC[C@H](N)C(=O)O)C2=C(C)C3(CC3)[C@@](C)(O)C(=O)C2=C1`, for which the IC50 is over 50 µM.
In turn, `CC(=O)N[C@@H](CSCC1=C(C)C=C2C(=O)[C@](C)(O)C3(CC3)C(C)=C21)C(=O)N[C@@H](Cc1ccccc1)C(=O)NCC(=O)N[C@@H](CC(C)C)C(=O)O` (Ac-C(X1)FGL-OH) showed an IC50 of 37.2 µM.
Take `CC(=O)N[C@@H](CSCC1=C(C)C=C2C(=O)[C@](C)(O)C3(CC3)C(C)=C21)C(=O)N[C@@H](CC(C)C)C(=O)NCC(=O)N[C@@H](Cc1ccccc1)C(=O)O` (Ac-C(X1)LGF-OH): the IC50 was determined as 28.2 µM.
Turning to `CC1=C(CO)C2=C(C)C3(CC3)[C@@](C)(O)C(=O)C2=C1` [IROFULVEN], the IC50 turned out to be 0.004 µM.
The figure for `CC1=CC2=C(C)C3(CC3)[C@@](C)(O)C(=O)C2=C1` [ACYLFULVENE] is 0.35 µM; for `CC1=C(CSCC(NC(=O)CCC(N)C(=O)O)C(=O)NCC(=O)O)C2=C(C)C3(CC3)[C@@](C)(O)C(=O)C2=C1` (stereo partly specified) it is 15.5 µM.
Regarding `CC(=O)N[C@@H](CSCC1=C(C)C=C2C(=O)[C@](C)(O)C3(CC3)C(C)=C21)C(=O)N[C@@H](CC(C)C)C(=O)N[C@@H](CC(C)C)C(=O)N[C@@H](Cc1ccccc1)C(=O)O` (Ac-C(X1)LLF-OH), the IC50 is over 40 µM.
The compound `CC(=O)NC(CSCC1=C(C)C=C2C(=O)[C@](C)(O)C3(CC3)C(C)=C21)C(=O)N[C@@H](C)c1ccccc1` (stereo partly specified) gave a half-inhibitory concentration (IC50) of 2.5 µM.
Next, `CC1=C(CSCC(N)C(=O)O)C2=C(C)C3(CC3)[C@@](C)(O)C(=O)C2=C1` (stereo partly specified): 29.2 µM.

Source of the values: ChEMBL document CHEMBL1133655, “Preparation and biological activity of amino acid and peptide conjugates of antitumor hydroxymethylacylfulvene” (J Med Chem, 2000).
